Assay outcomes: PubChem, several laboratories
Calb FLC = C. albicans growth inhibition with fluconazole, primary screen, CaCi-2 strain, Alamar Blue fluorescence; C. albicans CaCi-2 (fluconazole-resistant clinical isolate) + fluconazole, 48 h; AID 1979, 2009; growth inhibition, % (no concentration beside the values); 300,000 tested, 0.57% active;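 active means growth inhibition above about 58% in most replicates, limit read from the data, passing the limit was not always enough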;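 further: all wells also contain fluconazole at 8 µg/ml as a sub-toxic cotreatment; 0% = median of DMSO wells and 100% = median of geldanamycin control wells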
Insulin prom up = insulin promoter activators in MIN6 cells, imaging, high-content screening, mouse beta cells | MIN6 insulin promoter-GFP reporter; active compounds read high | AID 1625, 2009 | z-score at 5 µM | 190,000 tested, 0.3% active;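 active means z-score above 3 at 5 µM with at least 500 cells counted in the well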
m5-HT2A agonist = mouse Htr2a agonists via beta-arrestin recruitment, primary screen, cell-based, luminescence | CHO-K1 mHTR2A beta-arrestin complementation; percent of 30 µM serotonin response | activation, % at 7.6 µM | 360,000 tested, 0.66% active | AID 624169, 2012;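 active means activation above a run cutoff, the mean activation of all tested compounds plus 3 SD, cut at about 14% in these data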;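 further: 0% = plate median of compound wells and 100% = 30 µM serotonin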
Target sequence (P35363 whole entry, looked up): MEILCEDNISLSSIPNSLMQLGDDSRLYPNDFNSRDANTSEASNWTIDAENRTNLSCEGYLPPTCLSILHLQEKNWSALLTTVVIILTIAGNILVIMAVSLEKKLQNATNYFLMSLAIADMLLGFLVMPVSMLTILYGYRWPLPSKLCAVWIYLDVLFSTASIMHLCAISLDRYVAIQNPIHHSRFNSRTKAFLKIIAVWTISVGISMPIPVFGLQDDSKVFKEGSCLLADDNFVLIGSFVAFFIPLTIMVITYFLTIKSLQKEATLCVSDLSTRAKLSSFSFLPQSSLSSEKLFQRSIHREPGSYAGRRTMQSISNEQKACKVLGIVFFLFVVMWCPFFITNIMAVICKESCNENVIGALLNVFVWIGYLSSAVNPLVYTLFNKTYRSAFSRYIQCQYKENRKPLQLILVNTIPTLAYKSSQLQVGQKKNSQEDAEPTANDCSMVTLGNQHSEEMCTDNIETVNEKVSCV
SR-BI DiI inh = inhibitors of SR-BI mediated HDL lipid uptake, primary screen, ldlA[mSR-BI] cells, fluorescence, single point. Scavenger receptor class B member 1 (Mus musculus), Q61009. AID 488896, 2010. ldlA[mSR-BI] CHO cells, DiI-HDL uptake fluorescence, 3 h. inhibition, % at 12.5 µM. 320,000 tested, 0.96% active;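 active means mean replicate inhibition of at least 70% and a set share of replicates each scoring 70 or more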;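 further: 0% = median of neutral control wells and 100% = median of positive control wells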
SR-BI DiI-HDL act = activators of SR-BI mediated DiI-HDL uptake, primary screen, ldlA[mSR-BI] CHO cells, DiI fluorescence. 3 h; 100 = double the neutral-control signal. activation, % at 12.5 µM. 320,000 tested, 0.096% active. AID 504775, 2011;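 active means mean replicate activation of at least 60% and every replicate at or above 60%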;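 further: 0% = median plate neutral-control signal and 100% = twice that signal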
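Test system: SR-BI-overexpressing, LDLR-lacking CHO cells; Also added: labelled HDL, 10 µg/mL; Measured by: bottom-read cell fluorescence after medium removal, ex 550/em 595 nm; Timing: 3 h uptake period with compound, 37 °C; Buffer or medium: F12, 0.5% BSA, 25 mM HEPES; Doses: single compound concentration, delivered by pin transfer.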
beta cell repl = inducers of MIN6 beta-cell proliferation, primary screen, ATP luminescence, uHTS; MIN6 cells proliferation, ATPlite luminescence, 48 h; cells starved in 0.2% serum; 100% = growth in 10% serum; proliferation, % at 10 µM; 330,000 tested, 0.29% active; AID 2380, 2010;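 active means compounds whose signal lies at least 3.5 SD above the mean of all wells on their plate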;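 further: 0% = DMSO-treated cells in low-serum medium and 100% = 10% serum control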
MOR ag counter = OPRM1 agonists via beta-arrestin recruitment, confirmation, counter-screen for mouse HTR2A agonist project, cell-based, luminescence, single concentration. AID 624380, 2012. U2OS OPRM1 beta-arrestin PathHunter; DMSO 0%, DAMGO 9.3 µM 100%. 2,300 tested, 5.3% active. activation, % at 9.3 µM. shares compounds with m5-HT2A agonist;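 active means mean activation above the mean of DMSO-only wells plus 3 SD, cut at about 0.5% in these data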
HTR2A ag conf = mouse HTR2A agonists, beta-arrestin recruitment, confirmation, cell-based, luminescence, CHO-K1 PathHunter, triplicate; 2,300 tested, 19% active; AID 624381, 2012; shares compounds with m5-HT2A agonist; DMSO 0%, 30 µM serotonin 100%; activation, % at 7.6 µM;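 active means mean activation across triplicates above the hit threshold derived in the original primary screen, cut at about 15% in these data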
* hit, by the source's call. Compounds with a hit are over-represented: about 2.4% of the library has one in this group of screens.

What do the screens show for `Cc1cc(C)c2nc(SCC(=O)NCCC3=CCCCC3)cc(C)c2c1`?
Calb FLC: 6.9; Insulin prom up: 0; m5-HT2A agonist: 1.7; SR-BI DiI inh: -6.9; SR-BI DiI-HDL act: 6.9; beta cell repl: 0.0

What do the screens show for `CCCOC(=O)C(C)Sc1n[nH]c(=O)[nH]c1=O` (stereo not given)?
Calb FLC: -7.9; Insulin prom up: 0; m5-HT2A agonist: 14.4*; SR-BI DiI inh: 1.2; SR-BI DiI-HDL act: -1.2; beta cell repl: -5.0; MOR ag counter: -0.6; HTR2A ag conf: -2.5

What do the screens show for `CCOC(=O)c1ccc(NC(=O)N2CCN(c3cccc(OC)c3)CC2)cc1`?
Calb FLC: 38.6; Insulin prom up: 0.1; m5-HT2A agonist: 3.2; SR-BI DiI inh: 49.1; SR-BI DiI-HDL act: -49.1; beta cell repl: -3.1

How did CC(C)(C)NC(=O)COc1ccc(CNCc2ccccn2)cc1 do in these assays?
Calb FLC: -1.9; m5-HT2A agonist: 14.5*; beta cell repl: 0.0; MOR ag counter: -0.6; HTR2A ag conf: -3.2

What do the screens show for `CC(C)(C)N(Cc1ccc2c(c1)OCO2)C(=O)/C=C\S(=O)c1ccccc1` (stereo not given)?
m5-HT2A agonist: 19.3*; SR-BI DiI inh: 5.0; SR-BI DiI-HDL act: -5.0; MOR ag counter: -0.6; HTR2A ag conf: 2.1

What do the screens show for `O=C(NCc1ccc(F)cc1)C1CCCN(S(=O)(=O)c2cccc3nonc23)C1` (stereo not given)?
Calb FLC: 6.2; m5-HT2A agonist: 17.4*; SR-BI DiI inh: 5.1; SR-BI DiI-HDL act: -5.1; beta cell repl: -5.0; MOR ag counter: -0.6; HTR2A ag conf: -4.5

What do the screens show for `CCCCCCSc1ccc([C@H]2N[C@@](CC(C)C)(C(=O)OC)[C@H]3C(=O)N(CC)C(=O)[C@@H]23)cc1`?
Calb FLC: -10.9; m5-HT2A agonist: -1.9; SR-BI DiI inh: 0.3; SR-BI DiI-HDL act: -0.3; beta cell repl: -7.6

How did Cc1ccc(C(=O)Nc2cc(=O)n(C)c(=O)n2C)cc1C do in these assays?
Calb FLC: -1.2; Insulin prom up: 0.3; m5-HT2A agonist: 15.9*; SR-BI DiI inh: -9.4; SR-BI DiI-HDL act: 9.4; beta cell repl: -1.0; MOR ag counter: -0.2; HTR2A ag conf: -1.6

What do the screens show for `COc1ccc(S(=O)(=O)N(Cc2ccco2)Cc2cc3ccccc3[nH]c2=O)cc1`?
Calb FLC: 3.8; m5-HT2A agonist: -3.1; SR-BI DiI inh: -0.9; SR-BI DiI-HDL act: 0.9; beta cell repl: 0.5

Results for C[C@H](CO)N1C[C@H](C)[C@H](CN(C)Cc2ccc(-c3ccccc3)cc2)Oc2ccc(NS(=O)(=O)c3ccccc3)cc2CC1=O ?
m5-HT2A agonist: 16.1*; SR-BI DiI inh: -53.1; SR-BI DiI-HDL act: 53.1; beta cell repl: -6.1; MOR ag counter: -0.1; HTR2A ag conf: 28.2*

How did CCN(CC(=O)Nc1c(F)cccc1F)C(=O)c1cc(S(=O)(=O)N(CC)CC)ccc1N1CCCCC1 do in these assays?
Calb FLC: -3.3; m5-HT2A agonist: 0.4; SR-BI DiI inh: -19.1; SR-BI DiI-HDL act: 19.1; beta cell repl: -4.7

What do the screens show for `O=C(Nc1nc2ccccc2s1)c1ccc(N2CCCCC2)c([N+](=O)[O-])c1`?
Calb FLC: -5.1; Insulin prom up: -0.44; m5-HT2A agonist: 49.3*; SR-BI DiI inh: 50.4; SR-BI DiI-HDL act: -50.4; beta cell repl: 0.0; MOR ag counter: -0.8; HTR2A ag conf: 17.5*

Results for O=C1c2ccccc2NC(c2cn[nH]c2-c2ccccc2)N1O (stereo not given) ?
Calb FLC: 17.8; Insulin prom up: 0.62; m5-HT2A agonist: 1.6; SR-BI DiI inh: 3.7; SR-BI DiI-HDL act: -3.7; beta cell repl: -3.1

How did O=C(Nc1ccc(Cl)c(Cl)c1)c1ccc(Cl)c(Cl)c1 do in these assays?
Insulin prom up: 0.16; m5-HT2A agonist: -0.3; SR-BI DiI inh: 66.6; SR-BI DiI-HDL act: -66.6; beta cell repl: -2.7

What do the screens show for `CCC(C)(C)N(C(=O)CCC(=O)Nc1cc(C)on1)C(C(=O)NC(C)(C)C)c1ccc(OC)cc1` (stereo not given)?
Calb FLC: 4.2; m5-HT2A agonist: 1.1; beta cell repl: 0.3

Results for COc1ccccc1-c1cc(-c2ccccc2)nc(SCC(=O)O)c1C#N ?
Calb FLC: 25.2; m5-HT2A agonist: 2.0; beta cell repl: -0.7

What do the screens show for `CCS(=O)(=O)N1CCC(C(=O)NCCCN2CCN(c3ccccc3F)CC2)CC1`?
Calb FLC: 2.2; Insulin prom up: -0.02; m5-HT2A agonist: 15.8*; SR-BI DiI inh: -18.5; SR-BI DiI-HDL act: 18.5; beta cell repl: -1.9; MOR ag counter: -0.6; HTR2A ag conf: 54.3*

Results for CC1(c2ccc3ccccc3c2)NC(=O)N(CC(=O)N2CCCC(C(F)(F)F)C2)C1=O (stereo not given) ?
m5-HT2A agonist: 2.1; SR-BI DiI inh: -8.4; SR-BI DiI-HDL act: 8.4; beta cell repl: 2.3

Results for CCCCNC(=O)C(=O)Nc1cc2c3c(c1)CCC(=O)N3CCC2 ?
Calb FLC: 9.9; m5-HT2A agonist: 14.7*; SR-BI DiI inh: 39.3; beta cell repl: 4.0; MOR ag counter: -0.5; HTR2A ag conf: -3.8

Results for COc1cccc(-c2nc(-c3cccc(C)c3)nc3cc(Cl)ccc23)c1 ?
m5-HT2A agonist: 17.4*; MOR ag counter: -0.5; HTR2A ag conf: -1.1

Results for COc1ccc(C2=CC(c3sccc3C)n3nnnc3N2)cc1 (stereo not given) ?
Calb FLC: 13.2; Insulin prom up: 2.76; m5-HT2A agonist: 15.0*; SR-BI DiI inh: 31.1; SR-BI DiI-HDL act: -31.1; beta cell repl: -3.3; MOR ag counter: 0.1; HTR2A ag conf: 2.1

Results for COc1ccc(NC(=O)c2ccc(NC(=O)c3nc4nc(C)cc(C)n4n3)cc2)cc1 ?
m5-HT2A agonist: 15.3*; SR-BI DiI inh: 44.7; SR-BI DiI-HDL act: -44.7; beta cell repl: -0.7; MOR ag counter: -0.6; HTR2A ag conf: -3.5

How did Cc1nc2c(-c3ccccc3)c(C)[nH]n2c(=O)c1Cc1ccccc1 do in these assays?
Calb FLC: 2.7; Insulin prom up: -0.25; m5-HT2A agonist: 59.4*; SR-BI DiI inh: -11.7; SR-BI DiI-HDL act: 11.7; beta cell repl: -4.1; MOR ag counter: -0.5; HTR2A ag conf: 32.5*

How did O=C(NC1CCCC1)C(c1ccc(F)cc1)N1CCC(O)(c2ccc(Cl)cc2)CC1 (stereo not given) do in these assays?
m5-HT2A agonist: -7.9
